According to ChEMBL document CHEMBL4477200, “Design, Synthesis, and Preclinical Evaluation of 4-Substituted-5-methyl-furo[2,3-d]pyrimidines as Microtubule Targeting Agents That Are Effective against Multidrug Resistant Cancer Cells” (J Med Chem, 2016):

Experiments:
Tubulin = Tubulin (Bos taurus, UniProt Q6B856+Q862L2+Q862F3); assay: Inhibition of tubulin assembly in bovine brain […] assessed as reduction in turbidity increase preincubated for 15 mins followed by GTP addition measured for 20 mins by spectrophotometric analysis
Outline: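 Purified bovine brain tubulin, 1.0 mg/mL (10 µM), was preincubated 15 min at 30 °C in 0.8 M monosodium glutamate (pH 6.6) with compound and 4% DMSO. Mixtures were chilled and 0.4 mM GTP added. Turbidity was followed for 20 min at 30 °C. IC50 is the concentration halving the turbidity increase, interpolated between tested concentrations.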

HL-60(TB) = assay: Cytotoxicity against human HL-60(TB) cells assessed as growth inhibition after 48 hrs by SRB assay; format: functional; settings: HL-60, 48 h
K562 = assay: Cytotoxicity against human K562 cells assessed as growth inhibition after 48 hrs by SRB assay; format: functional; settings: K562, 48 h
RPMI-8226 = assay: Cytotoxicity against human RPMI8226 cells assessed as growth inhibition after 48 hrs by SRB assay; format: functional; settings: RPMI-8226, 48 h
A549 = assay: Cytotoxicity against human A549 cells assessed as growth inhibition after 48 hrs by SRB assay; format: functional; settings: A549, 48 h
EKVX = assay: Cytotoxicity against human EKVX cells assessed as growth inhibition after 48 hrs by SRB assay; format: functional
NCI-H23 = assay: Cytotoxicity against human NCI-H23 cells assessed as growth inhibition after 48 hrs by SRB assay; format: functional; settings: NCI-H23, 48 h
HCC 2998 = assay: Cytotoxicity against human HCC2998 cells assessed as growth inhibition after 48 hrs by SRB assay; format: functional; settings: HCC 2998, 48 h
HCT-15 = assay: Cytotoxicity against human HCT15 cells assessed as growth inhibition after 48 hrs by SRB assay; format: functional; settings: HCT-15, 48 h
HT-29 = assay: Cytotoxicity against human HT-29 cells assessed as growth inhibition after 48 hrs by SRB assay; format: functional; settings: HT-29, 48 h
SW-620 = assay: Cytotoxicity against human SW620 cells assessed as growth inhibition after 48 hrs by SRB assay; format: functional; settings: SW-620, 48 h
SF-295 = assay: Cytotoxicity against human SF295 cells assessed as growth inhibition after 48 hrs by SRB assay; format: functional; settings: SF-295, 48 h
SNB-75 = assay: Cytotoxicity against human SNB75 cells assessed as growth inhibition after 48 hrs by SRB assay; format: functional; settings: SNB-75, 48 h
U-251 = assay: Cytotoxicity against human U251 cells assessed as growth inhibition after 48 hrs by SRB assay; format: functional; settings: U-251, 48 h
M14 = assay: Cytotoxicity against human M14 cells assessed as growth inhibition after 48 hrs by SRB assay; format: functional; settings: M14, 48 h
IGROV-1 = assay: Cytotoxicity against human IGROV1 cells assessed as growth inhibition after 48 hrs by SRB assay; format: functional; settings: IGROV-1, 48 h
OVCAR-3 = assay: Cytotoxicity against human OVCAR3 cells assessed as growth inhibition after 48 hrs by SRB assay; format: functional; settings: OVCAR-3, 48 h
OVCAR-4 = assay: Cytotoxicity against human OVCAR4 cells assessed as growth inhibition after 48 hrs by SRB assay; format: functional; settings: OVCAR-4, 48 h
OVCAR-5 = assay: Cytotoxicity against human OVCAR5 cells assessed as growth inhibition after 48 hrs by SRB assay; format: functional; settings: OVCAR-5, 48 h
SK-OV-3 [1] = assay: Cytotoxicity against human SKOV3 cells assessed as growth inhibition after 48 hrs by SRB assay; format: functional, cell-based; settings: SK-OV-3, 48 h
Outline: (§1)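 SRB assay; IC50 is the mean of three independent experiments, each run in triplicate. Cells were kept at 37 °C under 5% CO2. HeLa and SK-OV-3 lines (parental and MDR1-M6/6) were grown in Basal Medium Eagle with 10% FBS, 1% GlutaMAX and 50 µg/mL gentamycin. HeLa WTβIII was grown in DMEM with 10% FBS.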

A498 = assay: Cytotoxicity against human A498 cells assessed as growth inhibition after 48 hrs by SRB assay; format: functional; settings: A498, 48 h
ACHN = assay: Cytotoxicity against human ACHN cells assessed as growth inhibition after 48 hrs by SRB assay; format: functional
RXF 393 = assay: Cytotoxicity against human RXF393 cells assessed as growth inhibition after 48 hrs by SRB assay; format: functional; settings: RXF 393, 48 h
SN12C = assay: Cytotoxicity against human SN12C cells assessed as growth inhibition after 48 hrs by SRB assay; format: functional
TK-10 = assay: Cytotoxicity against human TK10 cells assessed as growth inhibition after 48 hrs by SRB assay; format: functional; settings: TK-10, 48 h
UO-31 = assay: Cytotoxicity against human UO31 cells assessed as growth inhibition after 48 hrs by SRB assay; format: functional; settings: UO-31, 48 h
PC-3 = assay: Cytotoxicity against human PC3 cells assessed as growth inhibition after 48 hrs by SRB assay; format: functional; settings: PC-3, 48 h
MCF7 = assay: Cytotoxicity against human MCF7 cells assessed as growth inhibition after 48 hrs by SRB assay; format: functional; settings: MCF7, 48 h
MDA-MB-231 = assay: Cytotoxicity against human MDA-MB-231 cells assessed as growth inhibition after 48 hrs by SRB assay; format: functional; settings: MDA-MB-231, 48 h
SK-OV-3 [2] = assay: Antiproliferative activity against multidrug resistant human SKOV3 cells expressing MDR1-M6/6 after 48 hrs by SRB assay; format: functional, cell-based; settings: SK-OV-3, 48 h; outline: as §1
HeLa [3] = assay: Antiproliferative activity against human HeLa cells after 48 hrs by SRB assay; format: functional, cell-based; outline: as §1
HeLa [4] = assay: Relative ratio of IC50 for human HeLa cells expressing wild type beta3 tubulin to IC50 for human HeLa cells; format: functional

COc1ccc(N(C)c2ncnc3occ(C)c23)cc1
IC50 (Tubulin): 3.3 µM
GI50 (HL-60(TB)): < 0.01 µM
GI50 (K562): < 0.01 µM
GI50 (RPMI-8226): < 0.01 µM
GI50 (A549): < 0.01 µM
GI50 (EKVX): < 0.01 µM
GI50 (NCI-H23): < 0.01 µM
GI50 (HCC 2998): < 0.01 µM
GI50 (HCT-15): < 0.01 µM
GI50 (HT-29): < 0.01 µM
GI50 (SW-620): < 0.01 µM
GI50 (SF-295): < 0.01 µM
GI50 (SNB-75): < 0.01 µM
GI50 (U-251): < 0.01 µM
GI50 (M14): < 0.01 µM
GI50 (IGROV-1): < 0.01 µM
GI50 (OVCAR-3): < 0.01 µM
GI50 (OVCAR-4): < 0.01 µM
GI50 (OVCAR-5): 0.0128 µM
GI50 (SK-OV-3 [1]): < 0.01 µM
IC50 (SK-OV-3 [1]): 0.0077 µM
GI50 (A498): < 0.01 µM
GI50 (ACHN): 0.0225 µM
GI50 (RXF 393): < 0.01 µM
GI50 (SN12C): < 0.01 µM
GI50 (TK-10): 0.0753 µM
GI50 (UO-31): < 0.01 µM
GI50 (PC-3): < 0.01 µM
GI50 (MCF7): < 0.01 µM
GI50 (MDA-MB-231): < 0.01 µM
IC50 (SK-OV-3 [2]): 0.0084 µM
IC50 (HeLa [3]): 0.0095 µM
Ratio IC50 (HeLa [4]): 0.9
